Data taken from ChEMBL document CHEMBL4390639, “Design, Synthesis, and Biological Evaluation of Novel Allosteric Protein Disulfide Isomerase Inhibitors” (J Med Chem, 2019).
Activity calls are given as the source filed them. The calls are words filed in the database; no cut-off is given here.

What was measured:
U-87 MG [1] = assay: Inhibition of colony formation in human U87MG cells assessed as combination index at 1 to 30 uM measured after 24 hrs in presence of arsenic trioxide by crystal violet staining based assay; type: functional, U-87MG ATCC
[2] = tested on: Protein disulfide-isomerase (Homo sapiens), P07237 [H256A]; assay: Inhibition of recombinant human N-terminal His-tagged PDI H256A mutant expressed in Escherichia coli BL21 (DE3) pLysS at 100 uM measured after 1 hr by ANS dye based fluorescence spectra analysis
U-87 MG [3] = assay: Up regulation of TM4SF19-TCTEX1D2 gene expression in human U87MG cells at 10 uM incubated for 4 hrs followed by bromouridine addition during last 30 mins of incubation by TRIzol-reagent based Bru-Seq analysis relative to control; type: functional, U-87MG ATCC
How it was run: (§1)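 U87MG cells treated 4 h with test compound (10 or 16 μM, as per line) or DMSO; 2 mM bromouridine added for final 30 min. Total RNA isolated with TRIzol, Bru-labelled nascent RNA captured with anti-BrdU antibody magnetic beads and sequenced; transcript abundance (RPKM) compared with DMSO control. Single experiment.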

U-87 MG [4] = assay: Up regulation of SLC7A5 gene expression in human U87MG cells at 10 uM incubated for 4 hrs followed by bromouridine addition during last 30 mins of incubation by TRIzol-reagent based Bru-Seq analysis relative to control; type: functional, U-87MG ATCC; how it was run: as §1
U-87 MG [5] = assay: Down regulation of C11orf87 gene expression in human U87MG cells at 10 uM incubated for 4 hrs followed by bromouridine addition during last 30 mins of incubation by TRIzol-reagent based Bru-Seq analysis relative to control; type: functional, U-87MG ATCC
U-87 MG [6] = assay: Up regulation of CTH gene expression in human U87MG cells at 10 uM incubated for 4 hrs followed by bromouridine addition during last 30 mins of incubation by TRIzol-reagent based Bru-Seq analysis relative to control; type: functional, U-87MG ATCC
How it was run: (§2)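 U87MG cells exposed to compound or DMSO vehicle for 4 h, with 2 mM bromouridine added for the final 30 min. Total RNA isolated with TRIzol; Bru-labelled nascent RNA captured on anti-BrdU antibody-conjugated magnetic beads and sequenced. Transcript abundance expressed as RPKM relative to DMSO. Experiment performed once.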

U-87 MG [7] = assay: Down regulation of FPGT gene expression in human U87MG cells at 10 uM incubated for 4 hrs followed by bromouridine addition during last 30 mins of incubation by TRIzol-reagent based Bru-Seq analysis relative to control; type: functional, U-87MG ATCC
U-87 MG [8] = assay: Down regulation of BBS10 gene expression in human U87MG cells at 10 uM incubated for 4 hrs followed by bromouridine addition during last 30 mins of incubation by TRIzol-reagent based Bru-Seq analysis relative to control; type: functional, U-87MG ATCC
U-87 MG [9] = assay: Up regulation of TRIB3 gene expression in human U87MG cells at 10 uM incubated for 4 hrs followed by bromouridine addition during last 30 mins of incubation by TRIzol-reagent based Bru-Seq analysis relative to control; type: functional, U-87MG ATCC; how it was run: as §1
U-87 MG [10] = assay: Down regulation of CTHRC1 gene expression in human U87MG cells at 10 uM incubated for 4 hrs followed by bromouridine addition during last 30 mins of incubation by TRIzol-reagent based Bru-Seq analysis relative to control; type: functional, U-87MG ATCC
U-87 MG [11] = assay: Down regulation of E2F8 gene expression in human U87MG cells at 10 uM incubated for 4 hrs followed by bromouridine addition during last 30 mins of incubation by TRIzol-reagent based Bru-Seq analysis relative to control; type: functional, U-87MG ATCC
A 172 = assay: Antimigratory activity against human A172 cells at 10 uM measured after 4 hrs by Giemsa staining based transwell migration assay; type: functional, cell-based
How it was run: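 A172 cells (1 x 10^5) were treated with compound and seeded into inserts with 8.0 μm PET membrane in serum-free medium. DMEM with 10% FBS was in the lower well; wells without FBS served as control. After 4 h, migrated cells were Giemsa-stained and imaged at 10X, 5 fields per well.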

U-87 MG [12] = assay: Up regulation of HMOX1 gene expression in human U87MG cells at 16 uM incubated for 4 hrs followed by bromouridine addition during last 30 mins of incubation by TRIzol-reagent based Bru-Seq analysis relative to control; type: functional, U-87MG ATCC; how it was run: as §2
U-87 MG [13] = assay: Down regulation of AC006206.2 gene expression in human U87MG cells at 16 uM incubated for 4 hrs followed by bromouridine addition during last 30 mins of incubation by TRIzol-reagent based Bru-Seq analysis relative to control; type: functional, U-87MG ATCC; how it was run: as §2
U-87 MG [14] = assay: Up regulation of AC005324.3 gene expression in human U87MG cells at 16 uM incubated for 4 hrs followed by bromouridine addition during last 30 mins of incubation by TRIzol-reagent based Bru-Seq analysis relative to control; type: functional, U-87MG ATCC; how it was run: as §2
U-87 MG [15] = assay: Up regulation of TRIM16L gene expression in human U87MG cells at 16 uM incubated for 4 hrs followed by bromouridine addition during last 30 mins of incubation by TRIzol-reagent based Bru-Seq analysis relative to control; type: functional, U-87MG ATCC
U-87 MG [16] = assay: Down regulation of BIRC3 gene expression in human U87MG cells at 16 uM incubated for 4 hrs followed by bromouridine addition during last 30 mins of incubation by TRIzol-reagent based Bru-Seq analysis relative to control; type: functional, U-87MG ATCC
U-87 MG [17] = assay: Down regulation of RAET1E gene expression in human U87MG cells at 16 uM incubated for 4 hrs followed by bromouridine addition during last 30 mins of incubation by TRIzol-reagent based Bru-Seq analysis relative to control; type: functional, U-87MG ATCC; how it was run: as §2
U-87 MG [18] = assay: Down regulation of STRA6 gene expression in human U87MG cells at 16 uM incubated for 4 hrs followed by bromouridine addition during last 30 mins of incubation by TRIzol-reagent based Bru-Seq analysis relative to control; type: functional, U-87MG ATCC; how it was run: as §2
U-87 MG [19] = assay: Up regulation of SLC7A11 gene expression in human U87MG cells at 16 uM incubated for 4 hrs followed by bromouridine addition during last 30 mins of incubation by TRIzol-reagent based Bru-Seq analysis relative to control; type: functional, U-87MG ATCC; how it was run: as §1
U-87 MG [20] = assay: Up regulation of HSPH1 gene expression in human U87MG cells at 16 uM incubated for 4 hrs followed by bromouridine addition during last 30 mins of incubation by TRIzol-reagent based Bru-Seq analysis relative to control; type: functional, U-87MG ATCC; how it was run: as §2
U-87 MG [21] = assay: Down regulation of PRLR gene expression in human U87MG cells at 16 uM incubated for 4 hrs followed by bromouridine addition during last 30 mins of incubation by TRIzol-reagent based Bru-Seq analysis relative to control; type: functional, U-87MG ATCC
How it was run: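 Bru-seq in U87MG cells treated at 16 μM for 4 h; 2 mM bromouridine present during the last 30 min. TRIzol total RNA, then anti-BrdU bead capture of labelled RNA and sequencing. Readout is RPKM traces versus DMSO control. Performed once.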

U-87 MG [22] = assay: Down regulation of CTGF gene expression in human U87MG cells at 16 uM incubated for 4 hrs followed by bromouridine addition during last 30 mins of incubation by TRIzol-reagent based Bru-Seq analysis relative to control; type: functional, U-87MG ATCC
U-87 MG [23] = assay: Up regulation of BAG3 gene expression in human U87MG cells at 16 uM incubated for 4 hrs followed by bromouridine addition during last 30 mins of incubation by TRIzol-reagent based Bru-Seq analysis relative to control; type: functional, U-87MG ATCC; how it was run: as §2
U-87 MG [24] = assay: Down regulation of KCTD4 gene expression in human U87MG cells at 16 uM incubated for 4 hrs followed by bromouridine addition during last 30 mins of incubation by TRIzol-reagent based Bru-Seq analysis relative to control; type: functional, U-87MG ATCC

Chain of Protein disulfide-isomerase (Homo sapiens), P07237 [H256A] (P07237 whole entry H256A): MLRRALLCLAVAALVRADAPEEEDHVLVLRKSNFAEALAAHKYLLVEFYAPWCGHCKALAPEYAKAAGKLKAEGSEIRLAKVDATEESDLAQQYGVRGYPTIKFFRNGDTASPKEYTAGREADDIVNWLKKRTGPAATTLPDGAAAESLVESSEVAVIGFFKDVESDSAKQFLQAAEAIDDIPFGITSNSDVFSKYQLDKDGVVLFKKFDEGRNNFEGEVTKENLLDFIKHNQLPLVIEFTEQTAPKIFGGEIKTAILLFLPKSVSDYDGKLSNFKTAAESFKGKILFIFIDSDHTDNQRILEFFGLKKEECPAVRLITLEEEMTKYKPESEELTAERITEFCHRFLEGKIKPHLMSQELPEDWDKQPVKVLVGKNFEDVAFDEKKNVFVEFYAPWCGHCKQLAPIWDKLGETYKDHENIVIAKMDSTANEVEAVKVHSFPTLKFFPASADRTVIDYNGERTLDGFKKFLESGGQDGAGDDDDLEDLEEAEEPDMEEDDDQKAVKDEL

`N#Cc1cccc(/C=C/C(=O)c2ccc(O)cc2)c1` showed a CI (U-87 MG [1]) of under 1.

For `CCCCCN(CCCCC)S(=O)(=O)c1ccc(C(=O)/C=C/c2cccc(O)c2)cc1`, the inhibition [2] was “Active”.

For `CCCCCN(CCCCC)S(=O)(=O)c1ccc(C(=O)/C=C/c2cccc(C#N)c2)cc1`, the “fold change (FC)” value (U-87 MG [3]) was 8.7, the “fold change (FC)” value (U-87 MG [4]) was 16.8 and the “fold change (FC)” value (U-87 MG [5]) was 2.4. The “fold change (FC)” value (U-87 MG [6]) was 17.7, the “fold change (FC)” value (U-87 MG [7]) was 2.3 and the “fold change (FC)” value (U-87 MG [8]) was 2.3. The “fold change (FC)” value (U-87 MG [9]) was 34.1, the “fold change (FC)” value (U-87 MG [10]) was 2.4 and the “fold change (FC)” value (U-87 MG [11]) was 2.4. The Activity (A 172) was “Active”.

For `COC(=O)c1cccc(/C=C/C(=O)c2cccc(O)c2)c1`, the “fold change (FC)” value (U-87 MG [12]) was 21.6, the “fold change (FC)” value (U-87 MG [13]) was 3.9 and the “fold change (FC)” value (U-87 MG [14]) was 5.3. The “fold change (FC)” value (U-87 MG [15]) was 4.9, the “fold change (FC)” value (U-87 MG [16]) was 3.3 and the “fold change (FC)” value (U-87 MG [17]) was 3.4. For the same compound, the “fold change (FC)” value (U-87 MG [18]) was 4, the “fold change (FC)” value (U-87 MG [19]) was 21.2 and the “fold change (FC)” value (U-87 MG [20]) was 5. For the same compound, the “fold change (FC)” value (U-87 MG [21]) was 2.6, the “fold change (FC)” value (U-87 MG [22]) was 3.1 and the “fold change (FC)” value (U-87 MG [23]) was 1.9. The “fold change (FC)” value (U-87 MG [24]) was 3.
